Data set [1] deals with Rattus norvegicus. As to the kind of experiment: In vivo blocking of apomorphine induced hyperactivity following 1 mg/kg i.p. in rats after 60 min. The format is functional. To be noted: ip, 1 h, route intraperitoneal. In short, it runs like this: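 Male Sprague-Dawley rats (250-300 g) were dosed ip with test compound in saline or water 60 min before apomorphine 1 mg/kg sc into the neck. Behavior was scored at 5, 20, 40 and 60 min. It was calculated by Theil's method with Sen's tie correction, with a 90% confidence interval.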

For data set [2], the system named is Rattus norvegicus. As to the kind of experiment: In vivo blocking of apomorphine induced stereotypies following 1 mg/kg i.p. in rats after 60 min. To be noted: ip, 1 h, route intraperitoneal. The format is functional. In short, it runs like this:
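Male Sprague-Dawley rats (250-300 g) received test compound ip in saline or water 60 min before sc apomorphine 1 mg/kg given into the neck. Stereotypy strength was scored at 5, 20, 40 and 60 min. It was derived by Theil's method with Sen's correction for ties, with a 90% confidence interval.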

Data set [3] is described as follows: The acute toxicity was assessed after (ip) administration in male Sprague-Dawley rats. The format is organism-based. To be noted: rat, in vivo.
In data set [4] the test system is Rattus norvegicus. In words: The dosage at which 50% of the animals were cataleptic was measured after (ip) administration in male Sprague-Dawley rats. Format: functional. In short, it runs like this: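 Eight rats per dose level were tested. Both forelimbs were placed on a 7-cm-high horizontal bar, and failure to step off within 60 s counted as cataleptic. Testing was done 1, 2, 4, 8 and 24 h post-dose. ED50 with 95% confidence interval came from probit analysis of each compound's peak cataleptic effect.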

The text below walks through data of ChEMBL document CHEMBL1121964, “Potential neuroleptic agents. 2,6-Dialkoxybenzamide derivatives with potent dopamine receptor blocking activities” (J Med Chem, 1982).

Each structure is given as a SMILES string.

The term ED50 denotes the dose that gives a 50% effect, or the effect in half of the subjects. Read a low ED50 as greater potency. `CCOc1cccc(OCC)c1C(=O)NCC1CCCN1CC` (stereo not drawn): the ED50 in the data set on Rattus norvegicus [1] was 23.4 µmol/kg; with Rattus norvegicus [2], > 40 µmol/kg.
In the case of `CCN(CC1CCCN1CC)C(=O)c1c(OC)c(Br)cc(Br)c1OC` (stereo not drawn), the ED50 in the data set on Rattus norvegicus [1] and in the data set on Rattus norvegicus [2] was > 80 µmol/kg throughout.
For orientation: LD50 means the dose at which mortality reaches 50%. `CCN1CCC[C@@H]1CNC(=O)c1c(OC)c(Br)cc(Br)c1OC`: the ED50 in the data set on Rattus norvegicus [1] is 13.1 µmol/kg; with Rattus norvegicus [2] it was > 82 µmol/kg. Further, the LD50 in data set [3] turned out to be 159 µmol/kg.
Turning to `CCN1CCCC1CNC(=O)c1c(Cl)cccc1Cl` (stereo not drawn), the ED50 with Rattus norvegicus [1] and in the data set on Rattus norvegicus [2] was > 80 µmol/kg in each case.
Consider `CCN1CCCC1CNC(=O)c1c(OC)c(Cl)cc(Cl)c1OC` (stereo not drawn), for which the ED50 with Rattus norvegicus [1] amounted to 3.1 µmol/kg; with Rattus norvegicus [2] it was 5.4 µmol/kg; in the data set with Rattus norvegicus [4], 16.8 µmol/kg. Further, the LD50 in data set [3] worked out at 224 µmol/kg.
Take `CCN1CCCC1CNC(=O)c1c(OC)ccc(Cl)c1OC` (stereo not drawn): the ED50 with Rattus norvegicus [1] worked out at 30.8 µmol/kg; with Rattus norvegicus [2], 42.7 µmol/kg.
`CCOc1ccc(Br)c(OCC)c1C(=O)NCC1CCCN1CC` (stereo not drawn): the results for the ED50 in the data set on Rattus norvegicus [1], in the data set on Rattus norvegicus [2] and in the data set on Rattus norvegicus [4] were 1.1 µmol/kg, 4.7 µmol/kg and 15.7 µmol/kg, respectively.
With `CCN1CCCC1CNC(=O)c1cc(S(N)(=O)=O)ccc1OC` (stereo not drawn) [SULPIRIDE], the 50% effective dose (ED50) in the data set on Rattus norvegicus [1] worked out at 65.6 µmol/kg; with Rattus norvegicus [2], 212 µmol/kg; in the data set with Rattus norvegicus [4], 161 µmol/kg.
Consider `CCN1CCC[C@H]1CNC(=O)c1c(OC)ccc(Cl)c1OC.Cl`, for which the ED50 in the data set on Rattus norvegicus [1] came to 5.6 µmol/kg; with Rattus norvegicus [2], 11.7 µmol/kg. For the same compound, in data set [3], the LD50 was ~826 µmol/kg.
Turning to `CCN1CCC[C@H]1CNC(=O)c1c(OC)c(Br)cc(Br)c1OC`, the ED50 in the data set on Rattus norvegicus [1] turned out to be 0.44 µmol/kg; with Rattus norvegicus [2], 2.1 µmol/kg; with Rattus norvegicus [4], 5.3 µmol/kg.
Take `COc1ccc(Br)c(OC)c1C(=O)NCC1CCCN1` (stereo not drawn): the ED50 with Rattus norvegicus [1] worked out at 47 µmol/kg; with Rattus norvegicus [2], 100 µmol/kg.
Consider `CCN1CCCC1CNC(=O)c1c(OC(C)C)cccc1OC(C)C.Cl` (stereo not drawn), for which the ED50 in the data set with Rattus norvegicus [1] and in the data set on Rattus norvegicus [2] was > 80 µmol/kg throughout. Besides, the LD50 in data set [3] is ~160 µmol/kg.
As for `O=C(CCCN1CCC(O)(c2ccc(Cl)cc2)CC1)c1ccc(F)cc1` [HALOPERIDOL], the ED50 with Rattus norvegicus [1] came to 0.29 µmol/kg; in the data set with Rattus norvegicus [2], 0.27 µmol/kg; with Rattus norvegicus [4] it was 0.67 µmol/kg.
In the case of `CCN1CCCC1CNC(=O)c1c(OC)ccc(Br)c1OC.Cl` (stereo not drawn), the ED50 in the data set on Rattus norvegicus [1] was found to be 12.8 µmol/kg; in the data set on Rattus norvegicus [2], 21.3 µmol/kg; with Rattus norvegicus [4], 47 µmol/kg. In addition, the LD50 in data set [3] worked out at 817 µmol/kg.
For `CCOc1ccc(Br)c(OCC)c1C(=O)NC[C@@H]1CCCN1CC.Cl`, the ED50 with Rattus norvegicus [1] was determined as 0.47 µmol/kg; with Rattus norvegicus [2], 1.9 µmol/kg; with Rattus norvegicus [4] it was 8.9 µmol/kg. This compound came in with an LD50 in data set [3] of 206 µmol/kg.
The corresponding values for `CCN1CCCC1CNC(=O)c1c(OC)c(Br)cc(Br)c1OC.Cl` (stereo not drawn) are 1.15 µmol/kg, 4.6 µmol/kg, 8.2 µmol/kg and 177 µmol/kg.
As to `CCOc1ccc(Cl)c(OCC)c1C(=O)NCC1CCCN1CC` (stereo not drawn), the ED50 with Rattus norvegicus [1] turned out to be 2.8 µmol/kg; in the data set with Rattus norvegicus [2], 7.2 µmol/kg; in the data set on Rattus norvegicus [4], 31 µmol/kg.
In the data set with Rattus norvegicus [4], `CCN1CCC[C@H]1CNC(=O)c1c(OC)ccc(Br)c1OC.Cl` showed an ED50 of 24.5 µmol/kg. In data set [3], this compound came in with an LD50 of 794 µmol/kg.
As to `CCN1CCC[C@@H]1CNC(=O)c1c(OC)ccc(Br)c1OC`, the ED50 was 120 µmol/kg with Rattus norvegicus [1] and > 196 µmol/kg in the data set on Rattus norvegicus [2].
Turning to `CCN1CCCC1CNC(=O)c1c(OC)c(Cl)cc(Br)c1OC` (stereo not drawn), the values for the ED50 in the data set with Rattus norvegicus [1], in the data set with Rattus norvegicus [2] and in the data set on Rattus norvegicus [4] were 3.9 µmol/kg, 7.3 µmol/kg and 5 µmol/kg, respectively. The LD50 in data set [3] is 206 µmol/kg.
